The first data set concerns Plasma. The experiment in a line: Drug metabolism in human plasma assessed as formation of 2-((trans)-4-(2-amino-6-(6-methoxypyridin-3-yl)-4-methyl-7-oxopyrido[2,3-d]pyrimidin-8(7H)-yl)cyclohexyloxy)acetic acid at 8 mg, po qd for 21 days by HPLC analysis. The data set is classed as ADME, organism-based. To be noted: in vivo, 504 h. The method, boiled down:
(§1)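 Human plasma came from patients given 8 mg once daily in a clinical dose-escalation study. Metabolites were profiled from the total ion chromatogram. Peaks were assigned by retention time and molecular ion (m/z) against reference standards and parent drug.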
`COc1ccc(-c2cc3c(C)nc(N)nc3n([C@H]3CC[C@H](OCCO)CC3)c2=O)cn1` [PF-04691502]: the Drug metabolism entry is recorded as “Active”.

The test system of a further data set is Plasma. The experiment in a line: Drug metabolism in human plasma assessed as formation of glucuronide conjugate at 8 mg, po qd for 21 days by HPLC analysis. Format: ADME, organism-based. As to conditions: in vivo, 504 h; call rule not given here. The method, boiled down: as §1
On to `COc1ccc(-c2cc3c(C)nc(N)nc3n([C@H]3CC[C@H](OCCO)CC3)c2=O)cn1` [PF-04691502], for which the Drug metabolism result is on record as “Active”.

System in a further data set: not listed separately
The experiment in a line: Toxicity against nu/nu mouse. The data set is classed as organism-based. To be noted: in vivo. The method, boiled down: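 Tolerability assessed in mice bearing U87 xenografts during tumour growth inhibition studies. Groups received vehicle or 1, 3 or 10 mg/kg. Plasma free drug levels and AKT phosphorylation were sampled at 1 h and 24 h in the top-dose group.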
`COc1ncc(-c2cc3c(C)nc(N)nc3n([C@H]3CC[C@H](OCO)CC3)c2=O)cc1F` registered an MTD of 10 mg/kg.

System in a further data set: not listed separately
Briefly: Volume of distribution at steady state in rat. Format: ADME, organism-based. As to conditions: in vivo, read-out: Vdss.
Take `COc1ncc(-c2cc3c(C)nc(N)nc3n([C@H]3CC[C@H](OCO)CC3)c2=O)cc1F`: the Vd turned out to be 4.08 L/kg.

System in another data set: not listed separately
The experiment in a line: Permeability across dog RRCK cells. The data set is classed as ADME, cell-based, Canis lupus familiaris, MDCKII-LE. To be noted: MDCK, read-out: permeability.
As to `Cc1nc(N)nc2c1cc(-c1cnc3ccccc3c1)c(=O)n2[C@H]1CC[C@@H](OCO)CC1`, the Papp turned out to be 416 nm/s.

Turning to `COc1ccc(-c2cc3c(C)nc(N)nc3n([C@H]3CC[C@H](OCC(N)=O)CC3)c2=O)cn1`, the Papp is 45.8 nm/s. On the same count and under the same terms, under `COc1ncc(-c2cc3c(C)nc(N)nc3n([C@H]3CC[C@H](OCC(N)=O)CC3)c2=O)cc1F` stands 262 nm/s. Same read-out and setting: under `COc1ccc(-c2cc3c(C)nc(N)nc3n([C@H]3CC[C@H](OCC(=O)O)CC3)c2=O)cn1` stands 2.95 nm/s. Same read-out and setting: in the case of `COc1ccc(-c2cc3c(C)nc(N)nc3n([C@H]3CC[C@@H](OCC(N)=O)CC3)c2=O)cn1` it was 303 nm/s. Regarding `Cc1nc(N)nc2c1cc(-c1cnc3ccccc3c1)c(=O)n2[C@H]1CC[C@@H](OCC(N)=O)CC1`, the Papp stood at 45.7 nm/s. Same read-out and setting: under `COc1ncc(-c2cc3c(C)nc(N)nc3n([C@H]3CC[C@H](OCC(N)=O)CC3)c2=O)cn1` stands 298 nm/s; under `Cc1nc(N)nc2c1cc(-c1cn[nH]c1)c(=O)n2[C@H]1CC[C@@H](OCC(N)=O)CC1`, 1.51 nm/s. Same read-out and setting: under `COc1ncc(-c2cc3c(C)nc(N)nc3n([C@H]3CC[C@@H](OCC(N)=O)CC3)c2=O)cn1` stands 301 nm/s. With `COc1ncc(-c2cc3c(C)nc(N)nc3n([C@H]3CC[C@H](OCO)CC3)c2=O)cn1`, the Papp was determined as 213 nm/s. On to `Cc1nc(N)nc2c1cc(-c1cn[nH]c1)c(=O)n2[C@H]1CC[C@@H](OCO)CC1`, for which the Papp amounted to 126 nm/s. Same read-out and setting: under `Cc1nc(N)nc2c1cc(-c1cnc3ccccc3c1)c(=O)n2[C@H]1CC[C@H](OCC(N)=O)CC1` stands 90.2 nm/s; under `Cc1nc(N)nc2c1cc(-c1cnn(C)c1)c(=O)n2[C@H]1CC[C@@H](OCO)CC1`, 233 nm/s. Still for that read-out and setting: in the case of `COc1ncc(-c2cc3c(C)nc(N)nc3n([C@H]3CC[C@@H](OCC(N)=O)CC3)c2=O)cc1F` it was 262 nm/s.

Take `Cc1nc(N)nc2c1cc(-c1cnc3ccccc3c1)c(=O)n2[C@H]1CC[C@H](OCO)CC1`: the Papp was found to be 197 nm/s.

System in a further data set: not listed separately
The experiment in a line: Oral bioavailability in rat. To be noted: in vivo. Format: ADME, organism-based.
On to `COc1ncc(-c2cc3c(C)nc(N)nc3n([C@H]3CC[C@H](OCO)CC3)c2=O)cc1F`, for which the bioavailability (commonly dose-corrected exposure relative to a reference, in per cent) stood at 79%.

The values are drawn from ChEMBL document CHEMBL2375270, “Structure-based design, SAR analysis and antitumor activity of PI3K/mTOR dual inhibitors from 4-methylpyridopyrimidinone series” (Bioorg Med Chem Lett, 2013).
